Experimental data: publication PMC4956517 (Experimental hematology, 2016)
Entries after “also recorded” stand apart in the source; their conditions may differ.

Key:
[1] = cited from earlier work
[2] = test system: EPOR (UT7epo cells); test: Western blotting of EPOR forms in UT7epo cells; assay type: cell-based, human; conditions: versus rHu-EPO
Method in brief: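 UT7epo cells were cultured in test compound or rHu-EPO at varied, biologically matched doses. For extended time-courses, medium plus ligand was replaced daily. Western blots over the time-course were probed with rabbit monoclonal anti-hEPOR IC-c1.1, with anti-GAPDH as loading control.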

[3] = test system: EPOR transcript; test: Quantitative RT-PCR of EPOR transcript levels; assay type: cell-based, human; conditions: peginesatide vs rHu-EPO; data not shown
[4] = test system: endogenous cell surface EPOR (UT7epo cells); test: Flow cytometry of endogenous cell surface EPOR in UT7epo cells; assay type: cell-based, human; conditions: versus rHu-EPO at matched doses (1.5U/mL vs 2.1 nM, 2.0 U/mL vs 2.8nM); days 4 and 8; antibody EC-c38.5; median and mean fluorescence intensities, clear statistical significance; n=3
[5] = target: T1, hEPOR-Fc construct (EPOR extracellular domain-IgFc) (Homo sapiens, UniProt P19235); test: Surface plasmon resonance; assay type: binding; conditions: Biacore
T1 sequence (P19235 25-250 limits assumed): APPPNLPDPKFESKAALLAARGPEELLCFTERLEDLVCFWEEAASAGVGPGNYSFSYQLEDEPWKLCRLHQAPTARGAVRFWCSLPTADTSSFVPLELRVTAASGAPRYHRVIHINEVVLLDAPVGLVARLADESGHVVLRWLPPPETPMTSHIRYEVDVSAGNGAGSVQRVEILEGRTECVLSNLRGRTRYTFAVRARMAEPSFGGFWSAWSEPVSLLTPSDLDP

**Q.** For “rHu-TPO: Thrombopoietin (TPO); effective in stimulating megakaryocyte and platelet production”, which TPO-reactive antibody formation ([1]; clinical trials, ref Basser 2002) is on record?
**A.** induce TPO- reactive antibody formation

**Q.** With peginesatide as the substance, how does the “processing of the EPOR to lower molecular weight forms” value ([2]; peginesatide as the EPOR ligand) read?
**A.** observed trends towards apparent lessened processing of the EPOR to lower molecular weight forms

**Q.** And the “levels of full-length EPOR-68K receptor forms” value ([2]; time-course, antibody IC-c1.1)?
**A.** elevated levels of full-length EPOR-68K receptor forms

**Q.** What about the “levels of lower molecular weight EPOR-36K form” value ([2]; time-course, antibody IC-c1.1) of the same substance?
**A.** no such increases were observed

**Q.** What about the allergenic side-effects ([1]; first-time recipients, ref Bennett, et al 2014) of the same substance?
**A.** can also somehow stimulate allergenic reactivity; also recorded: allergenic side-effects in certain first-time recipients

**Q.** And the anaphylactic reactions ([1]; ref Bennett, et al 2014)?
**A.** rare fatal anaphylaxis; also recorded: severe anaphylactic reactions infrequently experienced

**Q.** And the EPOR transcript levels [3]?
**A.** no differential effects

**Q.** And the “cell surface EPOR levels” value [4]?
**A.** notably elevated cell surface EPOR levels

**Q.** What about the “stability of binding to the EPOR” value ([5]; ECD-EPOR-Fc immobilized at 675 RU and 225 RU) of the same substance?
**A.** uniquely highly stable binding to the EPOR

**Q.** What about the “EPOR residence time, ratio to that of rHu-EPO” value ([5]; estimated, greater than that of rHu-EPO, immobilized ECD-EPOR-Fc) of the same substance?
**A.** 17.1 fold
